We go through 3 compounds from ChEMBL document CHEMBL5653631, “A Potent and Selective ULK1 Inhibitor Suppresses Autophagy and Sensitizes Cancer Cells to Nutrient Stress” (iScience, 2018).

The target of assay [1] is Dual specificity mitogen-activated protein kinase kinase 1 (Homo sapiens) (UniProt Q02750). Briefly: Inhibition of human recombinant MAP2K1 at 40 nM related to control ULK1.
The target of assay [2] is Serine/threonine-protein kinase PLK1 (Homo sapiens) (UniProt P53350). Put plainly: Inhibition of human recombinant PLK1 at 40 nM related to control ULK1.
Sequence of Serine/threonine-protein kinase PLK1 (Homo sapiens) (P53350 whole entry): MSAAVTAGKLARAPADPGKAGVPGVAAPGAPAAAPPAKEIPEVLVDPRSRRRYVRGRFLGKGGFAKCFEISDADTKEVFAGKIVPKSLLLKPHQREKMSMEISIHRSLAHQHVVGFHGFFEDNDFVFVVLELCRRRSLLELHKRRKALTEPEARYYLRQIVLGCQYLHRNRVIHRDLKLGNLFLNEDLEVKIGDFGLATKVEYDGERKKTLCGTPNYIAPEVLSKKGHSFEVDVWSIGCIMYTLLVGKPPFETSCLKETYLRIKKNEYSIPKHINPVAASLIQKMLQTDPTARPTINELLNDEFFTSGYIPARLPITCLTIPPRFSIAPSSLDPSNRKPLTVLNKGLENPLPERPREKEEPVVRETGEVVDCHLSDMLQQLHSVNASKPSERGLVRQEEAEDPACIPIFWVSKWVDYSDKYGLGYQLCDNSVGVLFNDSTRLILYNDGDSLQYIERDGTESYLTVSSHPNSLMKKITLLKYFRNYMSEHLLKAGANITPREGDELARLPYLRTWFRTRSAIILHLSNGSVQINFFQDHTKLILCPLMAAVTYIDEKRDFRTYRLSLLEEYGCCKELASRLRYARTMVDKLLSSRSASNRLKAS
Assay [3] deals with Maternal embryonic leucine zipper kinase (Homo sapiens) (UniProt Q14680). Put plainly: Inhibition of human recombinant MELK at 40 nM related to control ULK1.
Sequence of Maternal embryonic leucine zipper kinase (Homo sapiens) (Q14680 whole entry, looked up): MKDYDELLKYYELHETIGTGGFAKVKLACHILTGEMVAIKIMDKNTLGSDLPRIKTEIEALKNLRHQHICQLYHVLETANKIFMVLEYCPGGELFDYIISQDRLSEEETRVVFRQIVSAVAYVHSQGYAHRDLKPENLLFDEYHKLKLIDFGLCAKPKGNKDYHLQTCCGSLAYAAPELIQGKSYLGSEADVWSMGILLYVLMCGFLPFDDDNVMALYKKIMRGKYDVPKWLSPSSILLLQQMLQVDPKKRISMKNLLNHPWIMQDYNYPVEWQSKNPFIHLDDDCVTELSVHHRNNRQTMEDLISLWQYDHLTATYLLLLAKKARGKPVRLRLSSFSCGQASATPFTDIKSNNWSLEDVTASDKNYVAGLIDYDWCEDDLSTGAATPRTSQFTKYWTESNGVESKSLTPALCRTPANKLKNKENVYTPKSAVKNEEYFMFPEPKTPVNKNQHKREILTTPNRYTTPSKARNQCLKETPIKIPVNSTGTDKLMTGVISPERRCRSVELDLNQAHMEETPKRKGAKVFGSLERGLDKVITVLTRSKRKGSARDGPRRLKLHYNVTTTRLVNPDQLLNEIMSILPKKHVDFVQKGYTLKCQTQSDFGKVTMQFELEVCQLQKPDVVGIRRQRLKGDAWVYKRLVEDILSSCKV
The target in assay [4] is Serine/threonine-protein kinase MARK1 (Homo sapiens) (UniProt Q9P0L2). Put plainly: Inhibition of human recombinant MARK1 at 500 nM related to control ULK1.
Sequence of Serine/threonine-protein kinase MARK1 (Homo sapiens) (Q9P0L2 whole entry, looked up): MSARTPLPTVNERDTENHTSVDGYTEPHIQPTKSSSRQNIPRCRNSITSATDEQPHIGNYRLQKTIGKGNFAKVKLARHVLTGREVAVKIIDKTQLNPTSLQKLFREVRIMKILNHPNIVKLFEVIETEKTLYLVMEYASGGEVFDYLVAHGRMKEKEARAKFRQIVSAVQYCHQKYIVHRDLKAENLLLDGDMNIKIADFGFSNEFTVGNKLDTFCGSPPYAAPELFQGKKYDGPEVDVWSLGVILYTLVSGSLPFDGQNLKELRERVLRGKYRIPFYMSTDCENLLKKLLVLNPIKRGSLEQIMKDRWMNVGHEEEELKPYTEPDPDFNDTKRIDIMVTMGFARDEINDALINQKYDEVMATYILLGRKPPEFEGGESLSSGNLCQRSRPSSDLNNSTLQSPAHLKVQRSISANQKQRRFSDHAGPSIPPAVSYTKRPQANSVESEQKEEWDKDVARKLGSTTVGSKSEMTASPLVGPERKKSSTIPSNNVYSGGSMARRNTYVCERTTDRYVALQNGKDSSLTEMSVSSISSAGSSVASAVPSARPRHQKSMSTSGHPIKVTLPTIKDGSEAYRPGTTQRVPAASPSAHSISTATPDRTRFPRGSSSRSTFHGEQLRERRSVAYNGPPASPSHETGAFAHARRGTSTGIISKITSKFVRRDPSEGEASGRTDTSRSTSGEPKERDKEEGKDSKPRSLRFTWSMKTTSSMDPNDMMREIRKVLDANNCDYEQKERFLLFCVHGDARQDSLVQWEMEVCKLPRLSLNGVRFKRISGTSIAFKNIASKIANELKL
Assay [5] has as its target Serine/threonine-protein kinase 10 (Homo sapiens) (UniProt O94804). Briefly: Inhibition of human recombinant LOK at 15 nM in presence of ATP by radiometric assay relative to control.
Assay [6] has as its target Tyrosine-protein kinase Blk (Homo sapiens) (UniProt P51451). Put plainly: Inhibition of human recombinant BLK at 15 nM in presence of ATP by radiometric assay relative to control. The method, boiled down: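 Part of a radiometric in vitro activity panel of 327 recombinant human kinases. Each kinase was tested in duplicate at one inhibitor concentration. Activity remaining was expressed as a percentage of the vehicle control, and percent inhibition was taken as 100 minus that value.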

For assay [7], the target named is T1, Ephrin type-A receptor 1 (Homo sapiens) (UniProt P21709).
T1 sequence (whole entry): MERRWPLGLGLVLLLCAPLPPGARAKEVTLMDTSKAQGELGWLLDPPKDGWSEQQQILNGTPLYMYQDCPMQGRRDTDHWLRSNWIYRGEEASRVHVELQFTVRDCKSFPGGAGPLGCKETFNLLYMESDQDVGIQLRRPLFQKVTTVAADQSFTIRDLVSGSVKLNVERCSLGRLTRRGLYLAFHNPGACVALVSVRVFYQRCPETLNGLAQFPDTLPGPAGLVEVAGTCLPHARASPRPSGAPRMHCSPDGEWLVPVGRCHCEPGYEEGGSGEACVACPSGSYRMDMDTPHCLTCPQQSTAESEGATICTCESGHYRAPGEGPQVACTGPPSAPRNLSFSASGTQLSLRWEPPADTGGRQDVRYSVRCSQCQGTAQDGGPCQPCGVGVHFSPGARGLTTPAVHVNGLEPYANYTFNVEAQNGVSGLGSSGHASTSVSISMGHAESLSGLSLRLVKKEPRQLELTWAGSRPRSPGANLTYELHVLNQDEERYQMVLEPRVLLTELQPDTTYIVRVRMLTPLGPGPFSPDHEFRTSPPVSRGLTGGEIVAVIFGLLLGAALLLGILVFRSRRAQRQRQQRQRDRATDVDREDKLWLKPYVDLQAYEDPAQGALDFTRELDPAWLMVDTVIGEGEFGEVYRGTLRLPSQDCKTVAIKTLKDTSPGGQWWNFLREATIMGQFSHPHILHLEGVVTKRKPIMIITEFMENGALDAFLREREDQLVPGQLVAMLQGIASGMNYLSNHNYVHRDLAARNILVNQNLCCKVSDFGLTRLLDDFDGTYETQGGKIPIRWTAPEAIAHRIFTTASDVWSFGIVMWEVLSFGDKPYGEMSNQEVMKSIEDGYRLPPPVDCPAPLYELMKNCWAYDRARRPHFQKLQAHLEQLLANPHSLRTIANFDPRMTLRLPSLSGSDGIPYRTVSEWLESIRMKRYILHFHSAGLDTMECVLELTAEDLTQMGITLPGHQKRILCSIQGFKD
Put plainly: Inhibition of human recombinant EphA1 at 15 nM in presence of ATP by radiometric assay relative to control.

In assay [8] the target is Proto-oncogene tyrosine-protein kinase receptor Ret (Homo sapiens) (UniProt P07949). Put plainly: Inhibition of human recombinant RET at 15 nM in presence of ATP by radiometric assay relative to control.
Sequence of Proto-oncogene tyrosine-protein kinase receptor Ret (Homo sapiens) (P07949 whole entry): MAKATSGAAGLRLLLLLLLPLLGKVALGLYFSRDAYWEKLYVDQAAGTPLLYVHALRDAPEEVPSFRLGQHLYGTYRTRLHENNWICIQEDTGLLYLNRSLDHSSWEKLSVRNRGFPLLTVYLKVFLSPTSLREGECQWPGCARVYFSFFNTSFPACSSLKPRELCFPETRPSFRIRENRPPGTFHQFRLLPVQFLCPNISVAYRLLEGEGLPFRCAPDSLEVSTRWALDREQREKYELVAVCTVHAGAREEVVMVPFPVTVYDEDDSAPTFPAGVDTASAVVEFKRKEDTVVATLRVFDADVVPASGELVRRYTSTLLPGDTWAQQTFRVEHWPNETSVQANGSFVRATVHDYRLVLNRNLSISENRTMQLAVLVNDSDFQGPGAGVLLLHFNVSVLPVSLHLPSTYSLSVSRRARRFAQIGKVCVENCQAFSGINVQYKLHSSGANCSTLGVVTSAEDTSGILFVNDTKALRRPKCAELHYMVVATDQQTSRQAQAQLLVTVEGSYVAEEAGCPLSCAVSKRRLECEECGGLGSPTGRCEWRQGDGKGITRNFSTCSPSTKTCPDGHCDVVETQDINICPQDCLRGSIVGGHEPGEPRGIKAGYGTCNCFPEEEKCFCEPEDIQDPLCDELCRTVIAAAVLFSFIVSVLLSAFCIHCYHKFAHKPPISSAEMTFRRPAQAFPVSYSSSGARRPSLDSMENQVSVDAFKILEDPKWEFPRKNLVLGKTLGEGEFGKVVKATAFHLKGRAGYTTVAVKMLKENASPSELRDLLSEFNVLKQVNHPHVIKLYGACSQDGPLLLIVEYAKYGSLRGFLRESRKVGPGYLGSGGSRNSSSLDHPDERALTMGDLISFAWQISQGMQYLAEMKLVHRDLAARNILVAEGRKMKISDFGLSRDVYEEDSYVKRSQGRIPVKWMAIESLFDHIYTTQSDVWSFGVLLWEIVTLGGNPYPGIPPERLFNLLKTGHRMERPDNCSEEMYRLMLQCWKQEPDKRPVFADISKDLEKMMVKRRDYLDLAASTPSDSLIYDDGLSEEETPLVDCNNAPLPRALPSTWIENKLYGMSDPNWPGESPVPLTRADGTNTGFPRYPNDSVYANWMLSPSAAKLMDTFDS
The target in assay [9] is T2, Rhodopsin kinase GRK1 (Homo sapiens) (UniProt Q15835).
T2 sequence (whole entry): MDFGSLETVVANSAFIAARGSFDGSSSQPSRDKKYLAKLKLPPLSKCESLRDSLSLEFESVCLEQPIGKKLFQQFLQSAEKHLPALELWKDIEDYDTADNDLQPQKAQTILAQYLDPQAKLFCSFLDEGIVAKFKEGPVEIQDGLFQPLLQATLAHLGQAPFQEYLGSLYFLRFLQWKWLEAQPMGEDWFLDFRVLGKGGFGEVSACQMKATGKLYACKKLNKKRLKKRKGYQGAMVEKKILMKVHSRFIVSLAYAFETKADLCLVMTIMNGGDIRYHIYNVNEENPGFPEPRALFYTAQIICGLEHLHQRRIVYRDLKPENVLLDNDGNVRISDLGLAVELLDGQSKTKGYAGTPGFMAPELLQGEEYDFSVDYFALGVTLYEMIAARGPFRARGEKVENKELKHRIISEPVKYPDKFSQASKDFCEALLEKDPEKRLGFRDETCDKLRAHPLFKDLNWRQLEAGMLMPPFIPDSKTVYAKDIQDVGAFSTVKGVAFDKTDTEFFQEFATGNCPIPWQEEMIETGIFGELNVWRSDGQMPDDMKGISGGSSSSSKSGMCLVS
Briefly: Inhibition of human recombinant RHOK at 15 nM related to control ULK1.

Assay [10] has as its target T3, Serine/threonine-protein kinase Nek3 (Homo sapiens) (UniProt P51956).
T3 sequence (whole entry): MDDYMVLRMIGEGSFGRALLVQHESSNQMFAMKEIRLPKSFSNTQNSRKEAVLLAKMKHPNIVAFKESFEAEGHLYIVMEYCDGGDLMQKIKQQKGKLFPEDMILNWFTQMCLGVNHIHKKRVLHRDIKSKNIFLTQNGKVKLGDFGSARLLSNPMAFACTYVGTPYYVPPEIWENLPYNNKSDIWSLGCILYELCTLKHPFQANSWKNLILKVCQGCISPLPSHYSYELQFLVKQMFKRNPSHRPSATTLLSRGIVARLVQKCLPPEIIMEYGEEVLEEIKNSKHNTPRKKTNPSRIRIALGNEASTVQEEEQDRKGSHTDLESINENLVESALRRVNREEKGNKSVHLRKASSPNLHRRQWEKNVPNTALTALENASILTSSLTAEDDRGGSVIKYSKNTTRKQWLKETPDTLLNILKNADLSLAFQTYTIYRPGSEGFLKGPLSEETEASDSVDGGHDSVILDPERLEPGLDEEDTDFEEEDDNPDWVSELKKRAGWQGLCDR
Put plainly: Inhibition of human recombinant NEK3 at 15 nM in presence of ATP by radiometric assay relative to control.

Sequence of Tyrosine-protein kinase Blk (Homo sapiens) (P51451 2-505 limits assumed): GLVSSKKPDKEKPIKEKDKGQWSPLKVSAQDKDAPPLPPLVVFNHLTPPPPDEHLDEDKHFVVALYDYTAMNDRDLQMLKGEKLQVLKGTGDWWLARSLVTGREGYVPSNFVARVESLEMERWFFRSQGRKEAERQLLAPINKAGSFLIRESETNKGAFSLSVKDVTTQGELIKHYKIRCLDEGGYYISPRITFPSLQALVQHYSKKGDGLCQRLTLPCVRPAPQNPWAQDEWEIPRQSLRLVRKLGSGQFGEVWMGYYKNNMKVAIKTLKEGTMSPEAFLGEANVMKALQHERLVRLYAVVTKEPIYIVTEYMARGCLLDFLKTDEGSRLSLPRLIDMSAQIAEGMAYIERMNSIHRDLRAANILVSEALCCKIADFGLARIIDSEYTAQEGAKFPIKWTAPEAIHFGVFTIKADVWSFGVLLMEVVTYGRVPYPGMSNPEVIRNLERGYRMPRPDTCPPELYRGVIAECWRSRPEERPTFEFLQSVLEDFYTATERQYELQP
Sequence of Serine/threonine-protein kinase 10 (Homo sapiens) (O94804 whole entry, looked up): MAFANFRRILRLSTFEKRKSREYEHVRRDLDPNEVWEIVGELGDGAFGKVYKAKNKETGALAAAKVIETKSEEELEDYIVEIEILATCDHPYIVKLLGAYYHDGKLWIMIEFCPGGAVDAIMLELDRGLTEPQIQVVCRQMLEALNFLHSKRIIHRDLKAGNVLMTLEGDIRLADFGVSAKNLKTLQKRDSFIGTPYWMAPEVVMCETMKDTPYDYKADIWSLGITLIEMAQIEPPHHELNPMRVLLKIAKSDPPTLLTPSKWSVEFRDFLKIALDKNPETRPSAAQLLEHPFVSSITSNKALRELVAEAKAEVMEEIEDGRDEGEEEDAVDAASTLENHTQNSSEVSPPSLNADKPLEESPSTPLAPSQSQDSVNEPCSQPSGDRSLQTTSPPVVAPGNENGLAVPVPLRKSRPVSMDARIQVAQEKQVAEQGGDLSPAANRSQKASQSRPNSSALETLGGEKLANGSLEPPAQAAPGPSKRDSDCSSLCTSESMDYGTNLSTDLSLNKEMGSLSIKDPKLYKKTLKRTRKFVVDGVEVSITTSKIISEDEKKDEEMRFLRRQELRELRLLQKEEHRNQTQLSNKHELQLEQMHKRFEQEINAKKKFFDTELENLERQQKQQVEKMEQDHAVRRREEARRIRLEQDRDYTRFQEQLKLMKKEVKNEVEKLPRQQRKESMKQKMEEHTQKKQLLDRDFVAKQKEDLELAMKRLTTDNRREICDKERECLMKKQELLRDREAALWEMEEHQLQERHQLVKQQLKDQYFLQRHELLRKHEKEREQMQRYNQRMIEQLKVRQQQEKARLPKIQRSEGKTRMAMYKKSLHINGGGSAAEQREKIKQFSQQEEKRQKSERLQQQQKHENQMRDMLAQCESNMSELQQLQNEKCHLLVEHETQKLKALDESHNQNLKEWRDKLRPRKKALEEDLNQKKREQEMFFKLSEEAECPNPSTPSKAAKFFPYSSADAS
Sequence of Dual specificity mitogen-activated protein kinase kinase 1 (Homo sapiens) (Q02750 whole entry): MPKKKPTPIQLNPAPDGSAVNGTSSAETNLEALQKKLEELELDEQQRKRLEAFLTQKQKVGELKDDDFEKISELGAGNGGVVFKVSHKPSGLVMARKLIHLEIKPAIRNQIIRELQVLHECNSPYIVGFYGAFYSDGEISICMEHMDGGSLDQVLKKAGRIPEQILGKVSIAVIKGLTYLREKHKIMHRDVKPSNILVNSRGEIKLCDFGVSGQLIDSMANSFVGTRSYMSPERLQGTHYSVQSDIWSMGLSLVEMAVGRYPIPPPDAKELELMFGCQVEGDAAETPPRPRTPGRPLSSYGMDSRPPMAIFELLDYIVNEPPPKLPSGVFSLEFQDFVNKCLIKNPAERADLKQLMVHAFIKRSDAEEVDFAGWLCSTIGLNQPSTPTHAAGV

With `O=C(N[C@@H](C1CC1)C(F)(F)F)c1cc(-c2cnn3cc(-c4ccc(F)cc4)cnc23)cs1`, the results for the fold change (FC) in [1], in assay [2] and in assay [3] were 0, 0 and 0.27, respectively.
As for `CNC(=O)c1ccccc1Oc1nc(Nc2cc(OC)c(OC)c(OC)c2)ncc1Br`, the fold change (FC) in assay [4] turned out to be 0.73.
As usually defined, the inhibition is the percentage by which the read-out fell short of the control. For `CC(C)[C@H](NC(=O)c1cc(-c2cnn3cc(-c4ccc(OCCN5CCCCC5)cc4)cnc23)cs1)C(F)(F)F`, the inhibition in assay [5] is 0%; in assay [6], 10%; in [7] it was 0%; in assay [8], 14%; in [10], 1%. Also, in assay [9], the fold change (FC) was found to be 0.
